Measured values: ChEMBL document CHEMBL4052603, “Branimycins B and C, Antibiotics Produced by the Abyssal Actinobacterium Pseudonocardia carboxydivorans M-227” (2017)
≈ marks a conversion by molar mass, not a printed value.

Legend:
Type in all cases: functional
Acinetobacter baumannii = experiment: Antibacterial activity against Acinetobacter baumannii MB5973 after 20 hrs by spectrophotometric method; settings: MB5973, 20 h
Escherichia coli [1] = experiment: Antibacterial activity against Escherichia coli MB2884 after 20 hrs by spectrophotometric method; settings: MB2884, 20 h
Pseudomonas aeruginosa = experiment: Antibacterial activity against Pseudomonas aeruginosa PAO1 after 20 hrs by spectrophotometric method; settings: PAO1, 20 h
Clostridium perfringens = experiment: Antibacterial activity against Clostridium perfringens 103281 by CLSI method
[2] = tested on: Corynebacterium urealyticum; experiment: Antibacterial activity against Corynebacterium urealyticum 1492 by CLSI method
Outline: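 CLSI procedure on trypticasein soy agar with 5% sheep blood.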

Enterococcus faecalis [3] = experiment: Antibacterial activity against Enterococcus faecalis 10544 by CLSI method
Outline: (§1)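 CLSI susceptibility testing on Mueller-Hinton agar; clinical isolates came from patients with infections.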

Enterococcus faecalis [4] = experiment: Antibacterial activity against Enterococcus faecalis ATCC 29212 by CLSI method; outline: as §1
Enterococcus faecalis [5] = experiment: Antibacterial activity against Enterococcus faecalis ATCC 51299 by CLSI method; outline: as §1
Enterococcus faecium = experiment: Antibacterial activity against Enterococcus faecium 10701 by CLSI method; outline: as §1
Micrococcus luteus = experiment: Antibacterial activity against Micrococcus luteus ATCC 14452 by CLSI method; outline: as §1
[6] = tested on: Mycobacterium tuberculosis; experiment: Antibacterial activity against Mycobacterium tuberculosis H37Rv by CLSI method
Outline: (§2)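 Agar proportion method for slowly growing mycobacteria on Middlebrook 7H10 agar supplemented with 10% OADC and 0.5% glycerol.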

[7] = tested on: Mycobacterium tuberculosis; experiment: Antibacterial activity against Mycobacterium tuberculosis MDR-1 by CLSI method; outline: as §2
[8] = tested on: Mycobacterium tuberculosis; experiment: Antibacterial activity against Mycobacterium tuberculosis MDR-2 by CLSI method; outline: as §2
Staphylococcus aureus [9] = experiment: Antibacterial activity against Staphylococcus aureus ATCC 25923 by CLSI method; outline: as §1
Staphylococcus aureus [10] = experiment: Antibacterial activity against Staphylococcus aureus ATCC 6538P by CLSI method; outline: as §1
Staphylococcus aureus [11] = experiment: Antibacterial activity against Staphylococcus aureus ATCC 43300 by CLSI method
Staphylococcus aureus [12] = experiment: Antibacterial activity against Staphylococcus aureus 11497 by CLSI method; outline: as §1
Staphylococcus aureus [13] = experiment: Antibacterial activity against methicillin-resistant Staphylococcus aureus MB5393 by CLSI method
Outline: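 Broth microdilution: 90 μL diluted inoculum plus 8.4 μL medium (LB or BHI) and 1.6 μL compound dilution. Compounds tested as 2-fold serial dilutions from 160 to 0.31 μg/mL, in triplicate. Vancomycin (32 to 4 μg/mL) served as positive control and amphotericin B (16 to 0.25 μg/mL) as negative control.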

Staphylococcus aureus [14] = experiment: Antibacterial activity against methicillin-sensitive Staphylococcus aureus MB2865 by CLSI method
Outline: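 MSSA MB2865 tested with diluted inoculum mixed with medium (LB or BHI) plus compound dilution. Twofold serial dilutions from 160 to 0.31 μg/mL, in triplicate. Penicillin G (0.312 to 0.039 μg/mL) was the positive control and amphotericin B (16 to 0.25 μg/mL) the negative control.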

Streptococcus pneumoniae = experiment: Antibacterial activity against Streptococcus pneumoniae 64412 by CLSI method
Outline: (§3)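 CLSI procedure on Mueller-Hinton agar, supplemented per CLSI conditions for S. pneumoniae, S. pyogenes and N. meningitidis.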

Streptococcus pyogenes = experiment: Antibacterial activity against Streptococcus pyogenes 81293 by CLSI method; outline: as §3
Bacteroides fragilis [15] = experiment: Antibacterial activity against Bacteroides fragilis ATCC 25285 by CLSI method
Bacteroides fragilis [16] = experiment: Antibacterial activity against Bacteroides fragilis 61592 by CLSI method
Escherichia coli [17] = experiment: Antibacterial activity against Escherichia coli ESS by CLSI method; outline: as §1
Haemophilus influenzae [18] = experiment: Antibacterial activity against Haemophilus influenzae ATCC 49247 by CLSI method
Haemophilus influenzae [19] = experiment: Antibacterial activity against Haemophilus influenzae 10996 by CLSI method; outline: as §1
Klebsiella pneumoniae = experiment: Antibacterial activity against Klebsiella pneumoniae ATCC 700603 by CLSI method
Neisseria meningitidis = experiment: Antibacterial activity against Neisseria meningitidis 71327 by CLSI method; outline: as §3

Row | SMILES | MIC (Acinetobacter baumannii) [µg/mL] | MIC (Escherichia coli [1]) [µg/mL] | MIC (Pseudomonas aeruginosa) [µg/mL] | MIC (Clostridium perfringens) [µg/mL] | MIC [2] [µg/mL] | MIC (Enterococcus faecalis [3]) [µg/mL] | MIC (Enterococcus faecalis [4]) [µg/mL] | MIC (Enterococcus faecalis [5]) [µg/mL] | MIC (Enterococcus faecium) [µg/mL] | MIC (Micrococcus luteus) [µg/mL] | MIC [6] [µg/mL] | MIC [7] [µg/mL] | MIC [8] [µg/mL] | MIC (Staphylococcus aureus [9]) [µg/mL] | MIC (Staphylococcus aureus [10]) [µg/mL] | MIC (Staphylococcus aureus [11]) [µg/mL] | MIC (Staphylococcus aureus [12]) [µg/mL] | MIC (Staphylococcus aureus [13]) [µg/mL] | MIC (Staphylococcus aureus [14]) [µg/mL] | MIC (Streptococcus pneumoniae) [µg/mL] | also measured
1 | COC[C@H]1[C@@H](O)[C@@H]2O[C@@]34/C(C)=C/[C@@H](C)[C@@H]([C@H](O)CO)OC(=O)[C@H](COC)[C@H]3C=C[C@@H]2[C@H]4[C@@H]1O | > 80 | > 80 | > 80 | 16 (≈ 34.1 µM) | 16 (≈ 34.1 µM) | 64 (≈ 137 µM) | > 64 | > 64 | > 64 | 16 (≈ 34.1 µM) | > 32 | > 32 | > 32 | 64 (≈ 137 µM) | 32 (≈ 68.3 µM) | > 64 | > 64 | 20 to 40 (≈ 42.7 to 85.4 µM) | 80 (≈ 171 µM) | > 128 | MIC (Streptococcus pyogenes): > 128 µg/mL; MIC (Bacteroides fragilis [15]): 128 µg/mL (≈ 273 µM); MIC (Bacteroides fragilis [16]): > 128 µg/mL; MIC (Escherichia coli [17]): 128 µg/mL (≈ 273 µM); MIC (Haemophilus influenzae [18]): > 64 µg/mL; MIC (Haemophilus influenzae [19]): > 64 µg/mL; MIC (Klebsiella pneumoniae): > 80 µg/mL; MIC (Neisseria meningitidis): 64 µg/mL (≈ 137 µM)
2 | COC[C@H]1C(=O)O[C@H]([C@H](O)CO)[C@H](C)/C=C(\C)[C@@]23O[C@H]4[C@H](O)[C@H](C)[C@@H](O)[C@@H]2[C@H]4C=C[C@H]13 | > 80 | > 80 | > 80 | 32 (≈ 73 µM) | 8 (≈ 18.2 µM) | > 64 | > 64 | > 64 | > 64 | 1 (≈ 2.28 µM) | > 32 | > 32 | > 32 | > 64 | > 128 | > 64 | > 64 | > 160 | > 160 | > 128 | MIC (Streptococcus pyogenes): > 128 µg/mL; MIC (Bacteroides fragilis [15]): 32 µg/mL (≈ 73 µM); MIC (Bacteroides fragilis [16]): 128 µg/mL (≈ 292 µM); MIC (Escherichia coli [17]): 64 µg/mL (≈ 146 µM); MIC (Haemophilus influenzae [18]): 32 µg/mL (≈ 73 µM); MIC (Haemophilus influenzae [19]): > 64 µg/mL; MIC (Klebsiella pneumoniae): > 80 µg/mL; MIC (Neisseria meningitidis): 32 µg/mL (≈ 73 µM)
